Test results taken from ChEMBL document CHEMBL1121923, “N2- and C-7 substituted actinomycin D analogues: synthesis, DNA-binding affinity, and biochemical and biological properties. Structure-activity relationship” (J Med Chem, 1981).
Converted amounts (≈) assume the structure as drawn. *1 amine or outer side, *2 acyl side, *3 side chain or, on linkers, in order; H or OH if unused. Where a SMILES comes first, the peptide text is derived from it. Bridges are numbered along the chain shown (N, C = ends). Roman numbers before positions name the chains, in order. [ ]: non-standard residue; d: D form. Actinocin(9to1) = Cc1c2oc3c(C)ccc(C(=O)[*:1])c3nc-2c(C(=O)[*:2])c(N)c1=O; NMeV = CN[C@H](C(=O)O)C(C)C; Sar = CNCC(=O)O

How the values were obtained:
P388 [1] = test: Concentration required for 50% inhibition of incorporation of labeled thymidine by p388 cells for synthesis of DNA (in vitro); e indicates values are high and variable; assay type: functional, cell-based; conditions: Mus musculus
Calf thymus DNA [2] = test: Apparent binding constant calf thymus DNA-drug complex; assay type: nucleic-acid assay; conditions: Bos taurus
Outline: (§1)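 Calf thymus DNA; spectral titration; binding isotherms in 0.01 M phosphate buffer, pH 7.0, 20 °C; Kapp (per base pair) and Bapp (drug binding sites per base pair) taken from Scatchard plot.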

Calf thymus DNA [3] = test: Apparent number of binding sites per base pairs in DNA; Not measurable; assay type: nucleic-acid assay; conditions: Bos taurus; outline: as §1
P388 [4] = test: Concentration required for 50% inhibition of incorporation of labeled uridine by P388 cells for the synthesis of RNA (in vitro); e indicates values are high and variable; assay type: functional, cell-based; conditions: Mus musculus
Calf thymus DNA [5] = test: Apparent number of binding sites per base pairs in DNA; assay type: nucleic-acid assay; conditions: Bos taurus; outline: as §1
P388 [6] = test: Median survival time of the P388 cells implanted CDF1 male mice in vivo; assay type: functional, Mus musculus
Outline: (§2)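 CDF1 male mice, groups of seven, given 10^6 P388 cells ip on day 0; drug ip in 5% DMSO–saline on days 1, 5 and 9; controls received vehicle; range of doses tested, optimal nontoxic dose listed; median survival time; %ILS = (treated − control)/control × 100; average of two or more experiments.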

P388 [7] = test: Concentration required for 50% inhibition of incorporation of labeled uridine by P388 cells for the synthesis of RNA (in vitro); assay type: functional; conditions: Mus musculus, read-out: ED50 (the source's name)
Bos taurus = species: Bos taurus; test: Thermal denaturation (deltaTm) of compound against calf thymus DNA was measured; assay type: ADME; conditions: cattle, in vitro
Outline: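 Calf thymus DNA (MW 100 000–500 000) in 0.01 M phosphate, 5 × 10^-3 M EDTA, pH 7.0; drug 7 × 10^-4 M, DNA nucleotide 7 × 10^-3 M; 259 nm absorbance read at 0.25–1.0 °C steps; Tm taken at 50% hyperchromicity; ΔTm = complex Tm minus DNA Tm.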

P388 [8] = test: Percent of increased life span of P388 cells implanted CDF1 male mice; assay type: functional, Mus musculus; outline: as §2
P388 [9] = test: Optimal dose for antitumor activity was measured in P388 cells of CDF1 male mice in vivo; assay type: functional, Mus musculus; outline: as §2
CCRF-CEM = test: In vitro antitumor activity against human lymphoblastic leukemia cells.; assay type: functional; conditions: read-out: ID50 (the source's name)
Outline: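 Human lymphoblastic leukemia CCRF-CEM cells grown in suspension culture; growth inhibition in vitro; ID50 (ng/mL) reported as the 50% inhibitory dose.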

P388 [10] = test: Concentration required for 50% inhibition of incorporation of labeled thymidine by p388 cells for synthesis of DNA (in vitro); assay type: functional; conditions: Mus musculus, read-out: ED50 (the source's name)

Compound: Cc1c2oc3c(C)c(OCc4ccc(Cl)c(Cl)c4)cc(C(=O)N[C@@H]4C(=O)N[C@H](C(C)C)C(=O)N5CCC[C@@H]5C(=O)N(C)CC(=O)N(C)[C@@H](C(C)C)C(=O)O[C@@H]4C)c3nc-2c(C(=O)N[C@H]2C(=O)N[C@@H](C(C)C)C(=O)N3CCC[C@H]3C(=O)N(C)CC(=O)N(C)[C@H](C(C)C)C(=O)O[C@H]2C)c(N)c1=O
- ED50 (P388 [1]): High and variable values
- K app (Calf thymus DNA [2]): 10000 M⁻¹
- Bapp (Calf thymus DNA [3]): Not measurable
- ED50 (P388 [4]): High and variable values

Compound: Cc1c2oc3c(C)c(O)c(N)c(C(=O)N[C@@H]4C(=O)N[C@H](C(C)C)C(=O)N5CCC[C@H]5C(=O)N(C)CC(=O)N(C)[C@@H](C(C)C)C(=O)O[C@H]4C)c3nc-2c(C(=O)N[C@@H]2C(=O)N[C@H](C(C)C)C(=O)N3CCC[C@H]3C(=O)N(C)CC(=O)N(C)[C@@H](C(C)C)C(=O)O[C@H]2C)cc1=N
- Bapp (Calf thymus DNA [5]): 0.121
- K app (Calf thymus DNA [2]): 2.3e+07 M⁻¹

Compound: Cc1c2oc3c(C)c(O)c(N)c(C(=O)N[C@H]4C(=O)N[C@@H](C(C)C)C(=O)N5CCC[C@H]5C(=O)N(C)CC(=O)N(C)[C@H](C(C)C)C(=O)O[C@H]4C)c3nc-2c(C(=O)N[C@@H]2C(=O)N[C@H](C(C)C)C(=O)N3CCC[C@@H]3C(=O)N(C)CC(=O)N(C)[C@@H](C(C)C)C(=O)O[C@@H]2C)c/c1=N/Cc1cccc(Oc2ccccc2)c1
- Bapp (Calf thymus DNA [5]): 0.055
- K app (Calf thymus DNA [2]): 8.8e+06 M⁻¹

Compound: COc1cc(C(=O)N[C@@H]2C(=O)N[C@H](C(C)C)C(=O)N3CCC[C@@H]3C(=O)N(C)CC(=O)N(C)[C@@H](C(C)C)C(=O)O[C@@H]2C)c2nc3c(C(=O)N[C@H]4C(=O)N[C@@H](C(C)C)C(=O)N5CCC[C@H]5C(=O)N(C)CC(=O)N(C)[C@H](C(C)C)C(=O)O[C@H]4C)c(N)c(=O)c(C)c-3oc2c1C
- Bapp (Calf thymus DNA [5]): 0.11
- K app (Calf thymus DNA [2]): 7.7e+06 M⁻¹

Compound: Cc1c2oc3c(C)c(O)c(N)c(C(=O)N[C@H]4C(=O)N[C@@H](C(C)C)C(=O)N5CCC[C@H]5C(=O)N(C)CC(=O)N(C)[C@H](C(C)C)C(=O)O[C@H]4C)c3nc-2c(C(=O)N[C@@H]2C(=O)N[C@H](C(C)C)C(=O)N3CCC[C@@H]3C(=O)N(C)CC(=O)N(C)[C@@H](C(C)C)C(=O)O[C@@H]2C)c/c1=N/Cc1ccco1
- Bapp (Calf thymus DNA [5]): 0.055
- K app (Calf thymus DNA [2]): 3.8e+06 M⁻¹

Compound: Cc1c2oc3c(C)c(O)c(N)c(C(=O)N[C@H]4C(=O)N[C@@H](C(C)C)C(=O)N5CCC[C@H]5C(=O)N(C)CC(=O)N(C)[C@H](C(C)C)C(=O)O[C@H]4C)c3nc-2c(C(=O)N[C@@H]2C(=O)N[C@H](C(C)C)C(=O)N3CCC[C@@H]3C(=O)N(C)CC(=O)N(C)[C@@H](C(C)C)C(=O)O[C@@H]2C)c/c1=N/Cc1ccccc1
- Bapp (Calf thymus DNA [5]): 0.049
- K app (Calf thymus DNA [2]): 5.8e+06 M⁻¹

Compound: Cc1c2oc3c(C)ccc(C(=O)N[C@@H]4C(=O)N[C@H](C(C)C)C(=O)N5CCC[C@H]5C(=O)N(C)CC(=O)N(C)[C@@H](C(C)C)C(=O)O[C@@H]4C)c3nc-2c(C(=O)N[C@@H]2C(=O)N[C@H](C(C)C)C(=O)N3CCC[C@H]3C(=O)N(C)CC(=O)N(C)[C@@H](C(C)C)C(=O)O[C@@H]2C)c(N)c1=O [DACTINOMYCIN] (I: T[dV]P[Sar][NMeV] / II: T[dV]P[Sar][NMeV]; ester I:1-I:C, II:1-II:C; linker I:N-II:N via Actinocin(9to1))
- Bapp (Calf thymus DNA [5]): 0.108
- MST (P388 [6]): 24 days
- EC50 (P388 [7]): 46 nM
- Delta Tm (Bos taurus): 7.1
- K app (Calf thymus DNA [2]): 2.3e+07 M⁻¹
- ILS (P388 [8]): 129%
- Optimal dose (P388 [9]): 0.125 mg/kg
- IC50 (CCRF-CEM): 0.06 µg/mL (≈ 0.0478 µM)
- EC50 (P388 [10]): 996 nM

Compound: Cc1c2oc3c(C)c(O)c(N)c(C(=O)N[C@H]4C(=O)N[C@@H](C(C)C)C(=O)N5CCC[C@H]5C(=O)N(C)CC(=O)N(C)[C@H](C(C)C)C(=O)O[C@H]4C)c3nc-2c(C(=O)N[C@@H]2C(=O)N[C@H](C(C)C)C(=O)N3CCC[C@@H]3C(=O)N(C)CC(=O)N(C)[C@@H](C(C)C)C(=O)O[C@@H]2C)cc1=O
- Bapp (Calf thymus DNA [5]): 0.1
- K app (Calf thymus DNA [2]): 3.2e+07 M⁻¹

Compound: CCOc1cc(C(=O)N[C@@H]2C(=O)N[C@H](C(C)C)C(=O)N3CCC[C@@H]3C(=O)N(C)CC(=O)N(C)[C@@H](C(C)C)C(=O)O[C@@H]2C)c2nc3c(C(=O)N[C@H]4C(=O)N[C@@H](C(C)C)C(=O)N5CCC[C@H]5C(=O)N(C)CC(=O)N(C)[C@H](C(C)C)C(=O)O[C@H]4C)c(N)c(=O)c(C)c-3oc2c1C
- Bapp (Calf thymus DNA [5]): 0.097
- K app (Calf thymus DNA [2]): 6.9e+06 M⁻¹

Compound: CCCCOc1cc(C(=O)N[C@@H]2C(=O)N[C@H](C(C)C)C(=O)N3CCC[C@@H]3C(=O)N(C)CC(=O)N(C)[C@@H](C(C)C)C(=O)O[C@@H]2C)c2nc3c(C(=O)N[C@H]4C(=O)N[C@@H](C(C)C)C(=O)N5CCC[C@H]5C(=O)N(C)CC(=O)N(C)[C@H](C(C)C)C(=O)O[C@H]4C)c(N)c(=O)c(C)c-3oc2c1C
- K app (Calf thymus DNA [2]): 1.1e+06 M⁻¹

Compound: CCCOc1cc(C(=O)N[C@@H]2C(=O)N[C@H](C(C)C)C(=O)N3CCC[C@H]3C(=O)N(C)CC(=O)N(C)[C@@H](C(C)C)C(=O)O[C@@H]2C)c2nc3c(C(=O)N[C@@H]4C(=O)N[C@H](C(C)C)C(=O)N5CCC[C@H]5C(=O)N(C)CC(=O)N(C)[C@@H](C(C)C)C(=O)O[C@@H]4C)c(N)c(=O)c(C)c-3oc2c1C
- MST (P388 [6]): 16 days
- EC50 (P388 [7]): 230 nM
- ILS (P388 [8]): 52%
- Optimal dose (P388 [9]): 0.75 mg/kg
- IC50 (CCRF-CEM): 0.31 µg/mL (≈ 0.236 µM)
- EC50 (P388 [10]): 1980 nM

Compound: Cc1c2oc3c(C)c(OC(=O)C45CC6CC(CC(C6)C4)C5)cc(C(=O)N[C@@H]4C(=O)N[C@H](C(C)C)C(=O)N5CCC[C@H]5C(=O)N(C)CC(=O)N(C)[C@@H](C(C)C)C(=O)O[C@@H]4C)c3nc-2c(C(=O)N[C@@H]2C(=O)N[C@H](C(C)C)C(=O)N3CCC[C@H]3C(=O)N(C)CC(=O)N(C)[C@@H](C(C)C)C(=O)O[C@@H]2C)c(N)c1=O
- MST (P388 [6]): 28 days
- EC50 (P388 [7]): 176 nM
- ILS (P388 [8]): 167%
- Optimal dose (P388 [9]): 0.5 mg/kg
- IC50 (CCRF-CEM): 0.2 µg/mL (≈ 0.14 µM)
- EC50 (P388 [10]): 730 nM

Compound: Cc1c2oc3c(C)ccc(C(=O)N[C@@H]4C(=O)N[C@H](C(C)C)C(=O)N5CCC[C@H]5C(=O)N(C)CC(=O)N(C)[C@@H](C(C)C)C(=O)O[C@@H]4C)c3nc-2c(C(=O)N[C@@H]2C(=O)N[C@H](C(C)C)C(=O)N3CCC[C@H]3C(=O)N(C)CC(=O)N(C)[C@@H](C(C)C)C(=O)O[C@@H]2C)c(NCCCCCCCCCCN)c1=O
- MST (P388 [6]): 18 days
- EC50 (P388 [7]): 700 nM
- ILS (P388 [8]): 64%
- Optimal dose (P388 [9]): 1.8 mg/kg
- IC50 (CCRF-CEM): 0.28 µg/mL (≈ 0.198 µM)
- EC50 (P388 [10]): 2700 nM

Compound: Cc1c2oc3c(C)c(O)c(N)c(C(=O)N[C@H]4C(=O)N[C@@H](C(C)C)C(=O)N5CCC[C@H]5C(=O)N(C)CC(=O)N(C)[C@H](C(C)C)C(=O)O[C@H]4C)c3nc-2c(C(=O)N[C@@H]2C(=O)N[C@H](C(C)C)C(=O)N3CCC[C@@H]3C(=O)N(C)CC(=O)N(C)[C@@H](C(C)C)C(=O)O[C@@H]2C)c/c1=N/Cc1ccc[nH]1
- Bapp (Calf thymus DNA [5]): 0.055
- K app (Calf thymus DNA [2]): 9.2e+07 M⁻¹

Compound: CCCOc1cc(C(=O)N[C@@H]2C(=O)N[C@H](C(C)C)C(=O)N3CCC[C@@H]3C(=O)N(C)CC(=O)N(C)[C@@H](C(C)C)C(=O)O[C@@H]2C)c2nc3c(C(=O)N[C@H]4C(=O)N[C@@H](C(C)C)C(=O)N5CCC[C@H]5C(=O)N(C)CC(=O)N(C)[C@H](C(C)C)C(=O)O[C@H]4C)c(N)c(=O)c(C)c-3oc2c1C
- Bapp (Calf thymus DNA [5]): 0.078
- K app (Calf thymus DNA [2]): 2.1e+06 M⁻¹

Compound: Cc1c2oc3c(C)c(O)c(N)c(C(=O)N[C@H]4C(=O)N[C@@H](C(C)C)C(=O)N5CCC[C@H]5C(=O)N(C)CC(=O)N(C)[C@H](C(C)C)C(=O)O[C@H]4C)c3nc-2c(C(=O)N[C@@H]2C(=O)N[C@H](C(C)C)C(=O)N3CCC[C@@H]3C(=O)N(C)CC(=O)N(C)[C@@H](C(C)C)C(=O)O[C@@H]2C)c/c1=N/Cc1ccc(Cl)c(Cl)c1
- Bapp (Calf thymus DNA [5]): 0.058
- K app (Calf thymus DNA [2]): 2.6e+07 M⁻¹
